Results as given in ChEMBL document CHEMBL4819109, “Discovery of boronic acid-based potent activators of tumor pyruvate kinase M2 and development of gastroretentive nanoformulation for oral dosing” (Bioorg Med Chem Lett, 2021).
Active and inactive are the calls of the source. The rule behind the calls is not given here.

Experiments:
Pyruvate kinase PKM [1] = biological target: T1, Pyruvate kinase PKM (Homo sapiens, UniProt P14618); experiment: Activation of PKM2 (unknown origin) by pyruvate kinase-lactate dehydrogenase coupled assay
Target sequence in this assay (P14618 whole entry): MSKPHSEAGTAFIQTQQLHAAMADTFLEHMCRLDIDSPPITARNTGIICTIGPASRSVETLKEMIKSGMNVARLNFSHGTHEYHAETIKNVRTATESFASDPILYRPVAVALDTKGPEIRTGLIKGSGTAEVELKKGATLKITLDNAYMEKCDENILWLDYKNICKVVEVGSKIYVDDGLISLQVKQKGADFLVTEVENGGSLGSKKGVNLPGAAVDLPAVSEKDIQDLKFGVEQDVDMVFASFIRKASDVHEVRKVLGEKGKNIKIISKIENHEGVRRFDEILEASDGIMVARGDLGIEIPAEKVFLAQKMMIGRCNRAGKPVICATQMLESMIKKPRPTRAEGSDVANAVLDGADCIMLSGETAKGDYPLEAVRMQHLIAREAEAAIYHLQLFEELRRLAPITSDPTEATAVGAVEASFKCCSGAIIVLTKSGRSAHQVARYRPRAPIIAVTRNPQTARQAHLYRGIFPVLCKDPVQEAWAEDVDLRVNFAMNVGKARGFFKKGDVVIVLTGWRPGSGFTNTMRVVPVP

COLO 201 = experiment: Growth inhibition of human Colo-201 cells by MTT assay; assay type: functional, cell-based
Method in brief: (§1)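 Cells were treated with varying compound concentrations and viability was read by MTT assay. IC50 values are reported ± error. Normal fibroblasts were tested alongside.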

[2] = Growth inhibition of human BCL2 Jurkat cells by MTT assay; assay type: functional; method in brief: as §1
MCF7 [3] = experiment: Growth inhibition of human MCF7 cells by MTT assay; assay type: functional, cell-based; method in brief: as §1
[4] = Growth inhibition of human Mesenchymal stem cells by MTT assay; assay type: tissue-based; method in brief: as §1
MDA-MB-231 = experiment: Growth inhibition of human MDA-MB-231 cells by MTT assay; assay type: functional, cell-based; method in brief: as §1
MCF7 [5] = experiment: Induction of apoptosis in human MCF7 cells assessed as viable cells at 100 nM incubated for 48 hrs by AnnexinV/PI staining based flow cytometry; assay type: functional; details: read-out: Activity
MCF7 [6] = experiment: Induction of apoptosis in human MCF7 cells assessed as early apoptotic cells at 100 nM incubated for 48 hrs by AnnexinV/PI staining based flow cytometry; assay type: functional
MCF7 [7] = experiment: Induction of apoptosis in human MCF7 cells assessed as late apoptotic cells at 100 nM incubated for 48 hrs by AnnexinV/PI staining based flow cytometry; assay type: functional
MCF7 [8] = experiment: Induction of apoptosis in human MCF7 cells assessed as necrotic cells at 100 nM incubated for 48 hrs by AnnexinV/PI staining based flow cytometry; assay type: functional
Pyruvate kinase PKM [9] = biological target: T1, Pyruvate kinase PKM; experiment: Activation of […] in human MCF7 cells assessed as increase in tetramer formation at 100 nM measured after 48 hrs by DSS cross linker assay; assay type: cell-based; details: filed as activator
Method in brief: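 MCF-7 cells exposed to 100 nM for 48 h, then cross-linked with disuccinimidyl suberate (DSS). Tetrameric PKM2 was read as the 250 kDa band and compared with untreated MCF-7 control cells.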
Target sequence in this assay (P14618 2-531 limits assumed): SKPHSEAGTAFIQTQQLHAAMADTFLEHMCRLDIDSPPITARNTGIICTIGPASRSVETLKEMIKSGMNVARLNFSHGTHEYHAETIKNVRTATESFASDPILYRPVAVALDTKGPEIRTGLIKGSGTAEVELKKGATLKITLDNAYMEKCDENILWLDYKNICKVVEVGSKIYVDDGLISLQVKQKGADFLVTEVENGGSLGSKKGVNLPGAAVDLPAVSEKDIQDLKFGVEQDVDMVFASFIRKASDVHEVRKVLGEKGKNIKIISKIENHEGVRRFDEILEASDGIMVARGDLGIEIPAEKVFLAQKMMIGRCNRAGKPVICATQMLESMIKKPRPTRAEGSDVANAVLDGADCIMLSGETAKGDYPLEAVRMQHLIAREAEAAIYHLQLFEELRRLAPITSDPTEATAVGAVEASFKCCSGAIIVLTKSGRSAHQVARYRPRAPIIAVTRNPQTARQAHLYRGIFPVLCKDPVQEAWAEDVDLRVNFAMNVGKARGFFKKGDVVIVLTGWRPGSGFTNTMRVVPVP

Pyruvate kinase PKM [10] = biological target: T1, Pyruvate kinase PKM; experiment: Activation of PKM2 (unknown origin) assessed as increase in tetramer formation by measuring scattering by Dynamic Light Scattering assay; details: filed as activator
Target sequence in this assay (P14618 2-531 limits assumed): as above

SMILES | EC50 (Pyruvate kinase PKM [1]) [µM] | IC50 (COLO 201) [µM] | IC50 [2] [µM] | IC50 (MCF7 [3]) [µM] | IC50 [4] [µM] | IC50 (MDA-MB-231) [µM] | viability at 0.1 µM (MCF7 [5]) [%] | Activity (MCF7 [6]) [%] | Activity (MCF7 [7]) [%] | Activity (MCF7 [8]) [%] | Activity (Pyruvate kinase PKM [9]) | Activity (Pyruvate kinase PKM [10])
CCOC(=O)/C(=C\c1ccc(B(O)O)cc1)C(=O)c1sc(Nc2ccccc2)nc1N(C)C | 7.15 | 2.81 | 6.36 | 1.5 | 40.6 | 38 | – | – | – | – | – | –
COc1cccc2c1C(=O)c1c(O)c3c(c(O)c1C2=O)C[C@@](O)(C(=O)CO)C[C@@H]3O[C@H]1C[C@H](N)[C@H](O)[C@H](C)O1 [DOXORUBICIN] | – | 0.8 | 3.03 | – | 2.37 | 1.3 | – | – | – | – | – | –
CCOC(=O)/C(=C\c1ccc(B(O)O)cc1)C(=O)c1sc(Nc2ccc(Cl)cc2)nc1N(C)C | 5.69 | 3.75 | 2.82 | 0.08 | 23.9 | 34.9 | 45.3 | 8.81 | 23.5 | 22.37 | Active | Active
CCOC(=O)/C(=C\c1ccc(B(O)O)cc1)C(=O)c1sc(Nc2ccc(OC)cc2)nc1N(C)C | 8.17 | 5.5 | 0.57 | 2.72 | 25.8 | 58.7 | – | – | – | – | – | –
CCOC(=O)/C(=C\c1ccc(B(O)O)cc1)C(=O)c1sc(Nc2ccc(F)cc2)nc1-c1ccccc1 | 6.11 | 5.58 | 0.09 | 2.71 | 29.4 | 36.6 | – | – | – | – | – | –
